Reference: article PMC4589248 (Biochemical and biophysical research communications, 2015)

Columns and labels:
HsFATP2 = settings: 80 μM; yeast expressing HsFATP2; cited from earlier work
Caco-2 cells [1] = settings: 100 μM; cited from earlier work
HepG2 cells [2] = assay: Nuclear integrity; type: cell-based; settings: PA 0-500 μM, Grassofermata 0-50 μM
INS-1E cells [3] = assay: C1-BODIPY-C12 fatty acid uptake inhibition in INS-1E pancreatic β-cells; type: cell-based; settings: read-out: IC50, inhibition of C1-BODIPY-C12 uptake
Summary of the method: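 INS-1E cells kept in RPMI 1640 with 5 % FBS, 1 mM pyruvate, 50 μM 2-mercaptoethanol and 10 mM HEPES at 37 °C, 5 % CO2. Seeded at 2x10^5 cells/well on collagen and used after 96 h. C1-BODIPY-C12 uptake read as cell-associated fluorescence at 485/528 nm against test compound concentration. IC50 by non-linear dose-response fit; 3 experiments in triplicate, mean ± SE.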

[4] = system: primary mouse hepatocytes; assay: Palmitate-induced lipid accumulation; type: cell-based, mice; settings: 50 μM compound, each concentration of PA (0-500 μM)
Summary of the method: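 Hepatocytes isolated from 10–12-week 129S1/SvImJ mice and plated on collagen at 1.5x10^4 cells/well in DMEM with FBS, glucagon, hydrocortisone, EGF and insulin. Treated after 4–5 h of attachment with BSA-conjugated palmitate (0–500 μM, 2.5:1) with or without test compound (0–50 μM). Lipid measured by 30 μM Nile Red, 30 min at 37 °C, 485/590 nm. AFU per 10^6 cells; 3 experiments in triplicate.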

C57BL/6 male mice = assay: Inhibition of 13C-oleate absorption in mice; type: in vivo; settings: single oral dose 300 mg/kg, 6 hrs post-label administration
Summary of the method: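 Male C57BL/6 mice, 12 per group, fasted 12 h and given tyloxapol 500 mg/kg i.p. Gavaged with test compound 300 mg/kg in flaxseed oil or with oil alone. After 1 h, received flaxseed oil containing 500 mg/kg 13C-oleate. Plasma collected at 0.5, 2 and 6 h, Folch-extracted with nonadecanoic acid as internal standard. GC-MS in SIM mode, m/z 296 (12C) and 314 (13C oleate methyl ester). Mean ± SE of 10–12 mice.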

INS-1E cells [5] = assay: Nuclear integrity; type: cell-based; settings: PA 0-500 μM, Grassofermata 0-50 μM
[6] = system: cell lines that are models for intestines, liver, muscle and pancreas; assay: Fatty acid uptake inhibition, summary over cell lines; type: cell-based; settings: read-out: IC50, inhibition of fatty acid uptake
Caco-2 cells [7] = assay: Uptake of BODIPY FL-C16 and BODIPY FL-C5 in Caco-2 cells; type: cell-based, human
INS-1E cells [8] = assay: Palmitate-induced lipid accumulation; type: cell-based; settings: 50 μM compound, each concentration of PA (0-500 μM), 24 hrs
Summary of the method: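 INS-1E cells, 96 h after plating, treated for 24 h with BSA-conjugated palmitate (0–500 μM, 2.5:1 PA:BSA) with or without test compound (0–50 μM). Stained with 30 μM Nile Red for 30 min at 37 °C and read at ex/em 485/590 nm. Results as AFU per 10^6 cells; 3 experiments in triplicate.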

HepG2 cells [9] = assay: Palmitate-induced lipid accumulation; type: cell-based; settings: 50 μM compound, each concentration of PA (0-500 μM), 24 hrs
HepG2 cells [10] = assay: C1-BODIPY-C12 uptake in HepG2 cells; type: cell-based
Summary of the method: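 Inhibition kinetics in HepG2 cells using 7 test compound concentrations (1.25–15 μM) and 4 C1-BODIPY-C12 concentrations (2.5–10 μM). The plate reader's injectors dispensed compound, then added substrate at timed intervals. Initial uptake rates measured over 90 s by fluorescence. Best-fit inhibition model chosen by enzyme-kinetics analysis; points are mean with SD.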

[11] = Grassofermata level in mouse plasma; type: in vivo, mice; settings: male, C57BL/6, mouse, oral, 300 mg/kg
Summary of the method: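 Male C57BL/6 mice, 10 weeks old, in groups of 12, fasted 12 h and given tyloxapol 500 mg/kg i.p. They then received test compound 300 mg/kg in flaxseed oil by gavage, followed 1 h later by a 13C-oleate bolus. Plasma (EDTA) taken 0.5, 2 and 6 h after oleate. Plasma mixed with acetonitrile containing an analogue internal standard, acidified with TFA and centrifuged. Analysed by LC-MS/MS (C18, 457.1→411.1) against a 0.09–3.3 ng/μl standard curve.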

C2C12 cells = assay: C1-BODIPY-C12 fatty acid uptake inhibition in C2C12 myocytes; type: cell-based; settings: Mus musculus, C2C12, read-out: IC50, inhibition of C1-BODIPY-C12 uptake
Summary of the method: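 C2C12 mouse myoblasts grown in DMEM with 10 % FBS and 2 mM L-glutamine at 37 °C, 5 % CO2. Differentiated for 96 h at 8x10^4 cells/well in DMEM with 10 % horse serum. Uptake of fluorescent C1-BODIPY-C12 read as cell-associated fluorescence at ex/em 485/528 nm across a range of test compound concentrations. IC50 from non-linear dose-response regression; 3 experiments in triplicate, mean ± SE.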

human adipocytes = assay: C1-BODIPY-C12 fatty acid uptake inhibition in primary human adipocytes; type: cell-based; settings: read-out: IC50, inhibition of C1-BODIPY-C12 uptake
Summary of the method: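 Primary human preadipocytes seeded at 1.5x10^4 cells/well in alpha-MEM with 10 % FBS. Differentiated for 6 days with 540 μM IBMX plus 1 μM rosiglitazone, then kept without them until lipid droplets appeared. C1-BODIPY-C12 uptake read as cell-associated fluorescence at 485/528 nm across test compound concentrations. IC50 by non-linear dose-response fit; 3 experiments in triplicate.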

HepG2 cells [12] = assay: Uptake of BODIPY FL-C16 and BODIPY FL-C5 in HepG2 cells; type: cell-based
[13] = system: primary mouse hepatocytes; assay: Nuclear integrity; type: cell-based, mice; settings: primary murine hepatocytes; PA 0-500 μM, Grassofermata 0-50 μM

For `CN1CCN(C2=Nc3cc(Cl)ccc3Nc3ccccc32)CC1` [clozapine, Clozapine], the “inhibition of C1-BODIPY-C12 uptake” value (HsFATP2) is listed as “intermediate levels of inhibition” and the “inhibition of FA uptake” value (Caco-2 cells [1]) is listed as 30–50%.

With `O=c1cc(-c2ccc([N+](=O)[O-])cc2)[nH]c2c(-c3ccc(Cl)cc3)c(Cc3ccccc3)nn12` [Grassofermata, 2-benzyl-3-(4-chlorophenyl)-5-(4-nitrophenyl)pyrazolo[1,5-a]pyrimidin-7(4H)-one] the “DAPI staining (nuclear integrity)” value (HepG2 cells [2]) was “reduced DAPI staining of cells in a dose dependent manner”, the IC50 (INS-1E cells [3]) was 8.3 µM and the “accumulation of lipid (Nile Red)” value [4] was “significantly reduced”. For the same compound, the “reduction of the levels of labeled oleate in plasma” value (C57BL/6 male mice) was 37%, the “DAPI staining (nuclear integrity)” value (INS-1E cells [5]) was “reduced DAPI staining of cells in a dose dependent manner” and the IC50 [6] was 8 to 11 µM. The “effect on transport of BODIPY FL-C5” value (Caco-2 cells [7]; Caco-2, medium chain FA analog) was “did not affect”, the IC50 (Caco-2 cells [7]; Homo sapiens, Caco-2, read-out: IC50, inhibition of BODIPY FL-C16 uptake) was 13.5 ± 1.1 µM and the “accumulation of lipid (Nile Red)” value (INS-1E cells [8]) was “significantly reduced”. The “accumulation of lipid (Nile Red)” value (HepG2 cells [9]) was “significantly reduced”, the “mechanism of inhibition of C1-BODIPY-C12 uptake” value (HepG2 cells [10]; HepG2, Grassofermata 1.25-15 μM, C1-BODIPY-C12 2.5-10 μM) was “non-competitive mechanism of inhibition” and the concentration at 0.5 h [11] was 2100 ± 600 ng/mL. The concentration at 2 h [11] was 3400 ± 700 ng/mL, the concentration at 6 h [11] was 2900 ± 700 ng/mL and the IC50 (C2C12 cells) was 10.6 µM. For the same compound, the IC50 (human adipocytes) was 58.2 µM, the “effect on transport of BODIPY FL-C5” value (HepG2 cells [12]; HepG2, medium chain FA analog) was “did not affect” and the IC50 (HepG2 cells [12]; Homo sapiens, HepG2, read-out: IC50, inhibition of BODIPY FL-C16 uptake) was 17.3 ± 2.5 µM. The “DAPI staining (nuclear integrity)” value [13] was “reduced DAPI staining of cells in a dose dependent manner”.

For `CCCCCCCCCCC[C@@H](C[C@@H]1OC(=O)[C@H]1CCCCCC)OC(=O)[C@H](CC(C)C)NC=O` [Orlistat, reference compound], the “effect on C1-BODIPY-C12 uptake” value (HepG2 cells [10]; standard FA transport assay, cell line not stated for Orlistat) was “no effect”.

In the case of `CN(C)CCCN1c2ccccc2Sc2ccc(Cl)cc21` [chlorpromazine], the “inhibition of C1-BODIPY-C12 uptake” value (HsFATP2) is listed as “intermediate levels of inhibition” and the “inhibition of FA uptake” value (Caco-2 cells [1]) is listed as 30–50%.
